Usually IC50 stands for the concentration that gives 50% inhibition. Low readings indicate inhibition by little substance, high ones a need for much substance. Usually Papp A→B stands for the apparent permeability from the apical to the basolateral side of a cell layer. The term logD denotes lipophilicity at a set pH, counting ionised and neutral species. Higher therefore signals a more lipophilic compound. As usually defined, the efflux ratio is the permeability from basolateral to apical divided by that in the opposite direction, in the common usage. One may read the Cmax as the peak of the concentration-time curve.

≈ marks a conversion by molar mass, not a printed value.

One data set deals with Growth hormone secretagogue receptor type 1 (Homo sapiens, UniProt Q92847). As to the kind of experiment: Displacement of [125I]human ghrelin from human GHS-R1a expressed in HEK cell membranes after 60 mins by gamma counting method. More on the design: species or system HEK293.
Sequence of Growth hormone secretagogue receptor type 1 (Q92847 whole entry): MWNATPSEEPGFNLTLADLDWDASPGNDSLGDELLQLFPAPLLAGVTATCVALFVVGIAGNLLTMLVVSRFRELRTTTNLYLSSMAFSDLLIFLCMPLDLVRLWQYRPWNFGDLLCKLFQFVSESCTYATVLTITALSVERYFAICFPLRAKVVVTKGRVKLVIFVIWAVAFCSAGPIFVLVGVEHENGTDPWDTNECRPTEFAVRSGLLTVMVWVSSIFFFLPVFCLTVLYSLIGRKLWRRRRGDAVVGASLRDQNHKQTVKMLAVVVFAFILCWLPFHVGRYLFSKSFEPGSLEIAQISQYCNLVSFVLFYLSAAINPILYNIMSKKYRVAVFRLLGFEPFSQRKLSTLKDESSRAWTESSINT
Conditions: not given
Background: Displacement assays read how much labelled ligand stays bound in the presence of the test substance.
The compound `COc1ccc2nc(NC(=O)NC(=O)c3ccccc3Cl)sc2c1` came in with an IC50 of 76 nM.

For `CS(=O)(=O)c1ccc2sc(NC(=O)NC(=O)c3ccccc3Cl)nc2c1`, the IC50 was found to be 4700 nM.

`CCN(CC)CCCS(=O)(=O)c1ccc2nc(NC(=O)NC(=O)c3ccccc3Cl)sc2c1` displayed an IC50 of 13 nM.

Turning to `C#Cc1ccc(Cl)c(C(=O)NC(=O)Nc2nc3ccc(S(=O)(=O)CCCN4CCN(C)CC4)cc3s2)c1`, the IC50 came out at 5.1 nM.

In turn, `Cc1ccn(-c2ccc(C(=O)NC(=O)Nc3nc4ccc(S(=O)(=O)CCCN5CCN(C)CC5)cc4s3)c(Cl)c2)n1` showed an IC50 of 0.48 nM.

`CCc1ccc(Cl)c(C(=O)NC(=O)Nc2nc3ccc(S(=O)(=O)CCCN4CCN(C)CC4)cc3s2)c1`: the IC50 was found to be 0.078 nM.

The compound `CCN(CC)CCCS(=O)(=O)c1ccc2nc(NC(=O)NC(=O)c3cc(-n4cccc4)ccc3Cl)sc2c1` returned an IC50 of 0.43 nM.

The compound `CN1CCN(CCCS(=O)(=O)c2ccc3nc(NC(=O)NC(=O)c4cc(N5CCCC5)ccc4Cl)sc3c2)CC1` returned an IC50 of 0.29 nM.

Test system in the next data set: not listed separately
As to the kind of experiment: Ratio of drug level in homogenized brain to plasma in Han-Wistar rat measured 1 hr after iv bolus then iv infusion by LC-MS/MS method. The conditions noted are these: read-out: BPR. The class given is ADME, organism-based. The method, boiled down: (§1)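 Brain:plasma ratio in homogenized brain 1 h after IV bolus followed by IV infusion. The free ratio used free fractions measured in plasma and brain (brain slice method or brain homogenate).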
Regarding `C#Cc1ccc(Cl)c(C(=O)NC(=O)Nc2nc3ccc(S(=O)(=O)CCCN4CCN(C)CC4)cc3s2)c1`, the Kp at 1 h is below 0.03.

With `CCc1ccc(Cl)c(C(=O)NC(=O)Nc2nc3ccc(S(=O)(=O)CCCN4CCN(C)CC4)cc3s2)c1`, the Kp at 1 h is 0.036.

Turning to `CN1CCN(CCCS(=O)(=O)c2ccc3nc(NC(=O)NC(=O)c4cc(N5CCCC5)ccc4Cl)sc3c2)CC1`, the Kp at 1 h is below 0.03.

Another data set deals with MDR1. As to the kind of experiment: Apparent permeability in MDCK cells expressing MDR1 at 10 uM assessed as apical to basolateral side transport. The conditions noted are these: dog. The class given is ADME, cell-based, Canis lupus familiaris. An outline of the steps:
(§2)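 MDCK-MDR1 monolayers incubated with compound at 10 µM; permeability measured in both A→B and B→A directions, giving Papp A-B (x10^6 cm/s) and the efflux ratio.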
Turning to `CCN(CC)CCCS(=O)(=O)c1ccc2nc(NC(=O)NC(=O)c3ccccc3Cl)sc2c1`, the Papp A→B at 10 µM came to 5.4 ×10⁻⁶ cm/s.

`C#Cc1ccc(Cl)c(C(=O)NC(=O)Nc2nc3ccc(S(=O)(=O)CCCN4CCN(C)CC4)cc3s2)c1`: the Papp A→B at 10 µM turned out to be 3.3 ×10⁻⁶ cm/s.

On to `Cc1ccn(-c2ccc(C(=O)NC(=O)Nc3nc4ccc(S(=O)(=O)CCCN5CCN(C)CC5)cc4s3)c(Cl)c2)n1`, for which the Papp A→B at 10 µM was 3.5 ×10⁻⁶ cm/s.

Consider `CCc1ccc(Cl)c(C(=O)NC(=O)Nc2nc3ccc(S(=O)(=O)CCCN4CCN(C)CC4)cc3s2)c1`, for which the Papp A→B at 10 µM worked out at 1.7 ×10⁻⁶ cm/s.

With `CCN(CC)CCCS(=O)(=O)c1ccc2nc(NC(=O)NC(=O)c3cc(-n4cccc4)ccc3Cl)sc2c1`, the Papp A→B at 10 µM came to 0.1 ×10⁻⁶ cm/s.

In the case of `CN1CCN(CCCS(=O)(=O)c2ccc3nc(NC(=O)NC(=O)c4cc(N5CCCC5)ccc4Cl)sc3c2)CC1`, the Papp A→B at 10 µM was determined as 4.5 ×10⁻⁶ cm/s.

Test system in a further data set: not listed separately
Put plainly: Lipophilicity, logD of the compound. It is filed as physicochemical. Particulars: octanol/water.
On to `COc1ccc2nc(NC(=O)NC(=O)c3ccccc3Cl)sc2c1`, for which the logD is above 4.

`CS(=O)(=O)c1ccc2sc(NC(=O)NC(=O)c3ccccc3Cl)nc2c1` registered a logD of 2.8.

In the case of `CCN(CC)CCCS(=O)(=O)c1ccc2nc(NC(=O)NC(=O)c3ccccc3Cl)sc2c1`, the logD came to 1.7.

As for `C#Cc1ccc(Cl)c(C(=O)NC(=O)Nc2nc3ccc(S(=O)(=O)CCCN4CCN(C)CC4)cc3s2)c1`, the logD was determined as 2.3.

Turning to `Cc1ccn(-c2ccc(C(=O)NC(=O)Nc3nc4ccc(S(=O)(=O)CCCN5CCN(C)CC5)cc4s3)c(Cl)c2)n1`, the logD was 2.6.

Turning to `CCc1ccc(Cl)c(C(=O)NC(=O)Nc2nc3ccc(S(=O)(=O)CCCN4CCN(C)CC4)cc3s2)c1`, the logD is 2.9.

As for `CCN(CC)CCCS(=O)(=O)c1ccc2nc(NC(=O)NC(=O)c3cc(-n4cccc4)ccc3Cl)sc2c1`, the logD worked out at 2.9.

For the compound `CN1CCN(CCCS(=O)(=O)c2ccc3nc(NC(=O)NC(=O)c4cc(N5CCCC5)ccc4Cl)sc3c2)CC1`, the logD turned out to be 3.1.

Test system in a further data set: not listed separately
As to the kind of experiment: Ratio of free drug level in homogenized brain to plasma in Han-Wistar rat measured 1 hr after iv bolus then iv infusion by LC-MS/MS method. It is filed as ADME, organism-based. Particulars: read-out: BPR. The method, boiled down:
as §1
Regarding `CCc1ccc(Cl)c(C(=O)NC(=O)Nc2nc3ccc(S(=O)(=O)CCCN4CCN(C)CC4)cc3s2)c1`, the Kp uu at 1 h was found to be 0.04.

Test system in another data set: not listed separately
Put plainly: Aqueous solubility at pH 7.4 under thermodynamic conditions. It is filed as physicochemical. Particulars: buffer, read-out: Therm_solubility. The method, boiled down:
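Thermodynamic solubility measured from solid samples in aqueous medium at pH 7.4.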
Take `COc1ccc2nc(NC(=O)NC(=O)c3ccccc3Cl)sc2c1`: the solubility thermodynamic turned out to be 0.78 µM (≈ 0.282 µg/mL).

Take `CS(=O)(=O)c1ccc2sc(NC(=O)NC(=O)c3ccccc3Cl)nc2c1`: the solubility thermodynamic was found to be 3 µM (≈ 1.23 µg/mL).

`CCN(CC)CCCS(=O)(=O)c1ccc2nc(NC(=O)NC(=O)c3ccccc3Cl)sc2c1`: the solubility thermodynamic was found to be 280 µM (≈ 143 µg/mL).

Another data set relates to MDR1. Put plainly: Efflux ratio in MDCK cells expressing MDR1 at 10 uM. It is filed as ADME, cell-based, Canis lupus familiaris. The conditions noted are these: dog. An outline of the steps:
as §2
Regarding `CCN(CC)CCCS(=O)(=O)c1ccc2nc(NC(=O)NC(=O)c3ccccc3Cl)sc2c1`, the efflux ratio at 10 µM worked out at 2.7.

Take `C#Cc1ccc(Cl)c(C(=O)NC(=O)Nc2nc3ccc(S(=O)(=O)CCCN4CCN(C)CC4)cc3s2)c1`: the efflux ratio at 10 µM came to 3.3.

Take `Cc1ccn(-c2ccc(C(=O)NC(=O)Nc3nc4ccc(S(=O)(=O)CCCN5CCN(C)CC5)cc4s3)c(Cl)c2)n1`: the efflux ratio at 10 µM stood at 0.86.

As for `CCc1ccc(Cl)c(C(=O)NC(=O)Nc2nc3ccc(S(=O)(=O)CCCN4CCN(C)CC4)cc3s2)c1`, the efflux ratio at 10 µM stood at 13.

With `CCN(CC)CCCS(=O)(=O)c1ccc2nc(NC(=O)NC(=O)c3cc(-n4cccc4)ccc3Cl)sc2c1`, the efflux ratio at 10 µM turned out to be 42.

For the compound `CN1CCN(CCCS(=O)(=O)c2ccc3nc(NC(=O)NC(=O)c4cc(N5CCCC5)ccc4Cl)sc3c2)CC1`, the efflux ratio at 10 µM amounted to 0.55.

Test system in the next data set: not listed separately
As to the kind of experiment: Cmax in Han-Wistar rat at 2 mg/kg, po by LC-MS/MS method. It is filed as ADME, organism-based. More on the design: dose 2 mg/kg, route oral. The conditions noted are these: in vivo. The method, boiled down: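 Oral gavage in male HW rats, beagle dogs or CD-1 mice, vehicle Pluronic F127 in water. EDTA plasma was collected over 24 h and quantified by LC/MS/MS after acetonitrile precipitation. Cmax and bioavailability were obtained by non-compartmental analysis against IV data.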
`C#Cc1ccc(Cl)c(C(=O)NC(=O)Nc2nc3ccc(S(=O)(=O)CCCN4CCN(C)CC4)cc3s2)c1` gave a Cmax of 1400 nM.

In turn, `Cc1ccn(-c2ccc(C(=O)NC(=O)Nc3nc4ccc(S(=O)(=O)CCCN5CCN(C)CC5)cc4s3)c(Cl)c2)n1` registered a Cmax of 220 nM.

`CCc1ccc(Cl)c(C(=O)NC(=O)Nc2nc3ccc(S(=O)(=O)CCCN4CCN(C)CC4)cc3s2)c1`: the Cmax was 1500 nM.

The compound `CCN(CC)CCCS(=O)(=O)c1ccc2nc(NC(=O)NC(=O)c3cc(-n4cccc4)ccc3Cl)sc2c1` yielded a Cmax of 3600 nM.

In turn, `CN1CCN(CCCS(=O)(=O)c2ccc3nc(NC(=O)NC(=O)c4cc(N5CCCC5)ccc4Cl)sc3c2)CC1` registered a Cmax of 640 nM.

For the origin of these results see ChEMBL document CHEMBL3352721, “Identification, optimization, and pharmacology of acylurea GHS-R1a inverse agonists” (J Med Chem, 2014).
